Calls of active or inactive are those of the source. The calls are words filed in the database; no cut-off is given here.

Among the data in ChEMBL document CHEMBL4477194, “Royal Jelly Constituents Increase the Expression of Extracellular Superoxide Dismutase through Histone Acetylation in Monocytic THP-1 Cells” (J Nat Prod, 2016) are fold change (FC), inhibition and Activity values, retold here.

For experiment [1], the target named is Histone deacetylase 1 (Homo sapiens) (UniProt Q13547). The experiment in a line: Inhibition of HDAC1 in human THP1 cells assessed as increase in histone H4 acetylation level at 1 mM after 12 hrs by Western blot analysis relative to control. The class given is cell-based. A digest of the protocol: (§1)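 After 12 h treatment, THP-1 whole-cell extracts (20 μg protein) were run on 12% SDS-PAGE and transferred to PVDF. Membranes were blocked with 1% BSA in PBS and probed with anti-acetyl histone H3 or H4 primary antibodies (1:1000), then a biotin-conjugated secondary antibody (1:1000). Histone loading was checked by Coomassie staining.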
Chain of Histone deacetylase 1 (Homo sapiens) (Q13547 whole entry): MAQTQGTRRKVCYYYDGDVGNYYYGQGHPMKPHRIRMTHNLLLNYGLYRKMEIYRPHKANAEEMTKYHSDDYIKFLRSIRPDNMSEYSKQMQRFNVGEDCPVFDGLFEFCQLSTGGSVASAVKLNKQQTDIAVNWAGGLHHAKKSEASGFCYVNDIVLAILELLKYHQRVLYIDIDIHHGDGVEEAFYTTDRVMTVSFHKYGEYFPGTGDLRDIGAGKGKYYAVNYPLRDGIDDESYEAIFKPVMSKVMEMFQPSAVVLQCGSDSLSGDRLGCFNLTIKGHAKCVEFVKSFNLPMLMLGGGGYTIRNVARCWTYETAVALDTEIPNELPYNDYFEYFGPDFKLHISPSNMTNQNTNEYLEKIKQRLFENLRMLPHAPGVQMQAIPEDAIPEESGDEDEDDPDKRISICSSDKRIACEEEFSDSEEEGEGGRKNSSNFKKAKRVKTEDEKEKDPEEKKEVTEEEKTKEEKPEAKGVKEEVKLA
A general note: In western blotting, separated proteins are transferred to a membrane and probed.

Experiment [2] has the same target. In words: Inhibition of recombinant HDAC1 catalytic domain (unknown origin) using HDAC substrate at 1 mM preincubated for 1 hr followed by substrate addition measured after 30 mins by fluorescence assay relative to control. A digest of the protocol:
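Recombinant HDAC1 was mixed with compound in assay buffer, and the reaction was started with HDAC substrate for 30 min at 37 °C in the dark. Developer was then added for 15 min at room temperature. Fluorescence was read at ex 365 nm / em 410–460 nm and compared with untreated control; mean ± SD of three independent experiments.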

The species named for experiment [3] is Homo sapiens. The experiment in a line: Upregulation of HDAC1 inhibition/ERK signalling activation-mediated extracellular SOD mRNA expression in human THP1 cells at 1 mM after 24 hrs by RT-PCR method. The class given is cell-based. The gist of the method:
(§2)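 THP-1 cells (RPMI 1640, 10% heat-inactivated FCS, 37 °C, 5% CO2) were seeded at 2.0 × 10^6 cells/dish and treated for 24 h. Cells were washed with cold PBS and lysed in TRIzol, then analysed by real-time RT-PCR normalized to 18S rRNA. Values are mean ± SD of three independent experiments, with ANOVA and Bonferroni tests.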

The target of experiment [4] is Histone deacetylase (Homo sapiens) (UniProt Q13547+O15379+Q9UBN7+Q92769+Q9UQL6+Q8WUI4+Q9BY41+Q96DB2+P56524+Q9UKV0+Q969S8). The experiment in a line: Inhibition of HDAC activity in human THP1 cells at 1 mM preincubated for 1 hr followed by substrate addition measured after 2 hrs by fluorescence assay relative to control. Type of experiment: cell-based. The gist of the method:
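This is a cell-based HDAC assay. THP-1 cells at 5.0 × 10^4 cells/well were treated for 1 h, then HDAC substrate was added for 2 h at 37 °C. Lysis/developer solution followed for 15 min at 37 °C. Fluorescence was read at ex 365 nm / em 410–460 nm and compared with untreated cells; mean ± SD, n = 3 independent experiments.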

The target in experiment [5] is Histone deacetylase 1 (Homo sapiens) (UniProt Q13547). In words: Inhibition of HDAC1 in human THP1 cells assessed as increase in histone H3 acetylation level at 1 mM after 12 hrs by Western blot analysis relative to control. Type of experiment: cell-based. The gist of the method:
as §1

Experiment [6] deals with THP-1. In words: Upregulation of Mn SOD mRNA expression in human THP1 cells at 1 mM after 24 hrs by RT-PCR method. The class given is functional, cell-based. A digest of the protocol: as §2
For experiment [7], the system named is THP-1. The experiment in a line: Effect on Cu/Zn SOD mRNA expression in human THP1 cells at 1 mM after 24 hrs by RT-PCR method. The class given is functional, cell-based. A digest of the protocol: as §2
For experiment [8], the species on record is Homo sapiens. In words: Upregulation of HDAC1 inhibition/ERK signalling activation-mediated extracellular SOD protein expression in human THP1 cells at 1 mM after 24 hrs by ELISA. Type of experiment: cell-based. The gist of the method: (§3)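 EC-SOD protein content was measured by ELISA in THP-1 cells after 24 h treatment, with cells collected in PBS. Cells were cultured in RPMI 1640 with 10% heat-inactivated FCS at 37 °C and 5% CO2. Values are mean ± SD of three independent experiments, compared against untreated cells.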
A general note: ELISA stands for enzyme-linked immunosorbent assay.

In experiment [9] the test system is THP-1. The experiment in a line: Effect on HDAC3 mRNA expression in human THP1 cells at 1 mM after 24 hrs by RT-PCR method. Type of experiment: functional, cell-based. The gist of the method: (§4)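 THP-1 cells in RPMI 1640 with 10% heat-inactivated FCS, 37 °C, 5% CO2. Seeded 2.0 × 10^6 cells per 3.5 cm dish and treated 24 h, at 1 mM for the 1 mM lines and 100 μM for the 100 μM lines. RNA extracted in TRIzol, then real-time RT-PCR normalized to 18S rRNA. Means ± SD of three independent experiments; ANOVA with Bonferroni post hoc.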

For experiment [10], the system named is THP-1. The experiment in a line: Effect on HDAC4 mRNA expression in human THP1 cells at 1 mM after 24 hrs by RT-PCR method. The class given is functional, cell-based. The gist of the method:
as §4

In experiment [11] the test system is THP-1. The experiment in a line: Effect on HDAC9 mRNA expression in human THP1 cells at 1 mM after 24 hrs by RT-PCR method. The class given is functional, cell-based. A digest of the protocol:
as §4

Experiment [12] has as its system THP-1. The experiment in a line: Effect on HDAC8 mRNA expression in human THP1 cells at 1 mM after 24 hrs by RT-PCR method. The class given is functional, cell-based. A digest of the protocol:
as §4

Experiment [13] relates to THP-1. In words: Effect on HDAC5 mRNA expression in human THP1 cells at 1 mM after 24 hrs by RT-PCR method. Type of experiment: functional, cell-based. A digest of the protocol:
as §4

Experiment [14] deals with THP-1. The experiment in a line: Effect on HDAC2 mRNA expression in human THP1 cells at 1 mM after 24 hrs by RT-PCR method. Type of experiment: functional, cell-based. The gist of the method: as §4
In experiment [15] the test system is THP-1. The experiment in a line: Effect on HDAC1 mRNA expression in human THP1 cells at 1 mM after 24 hrs by RT-PCR method. Type of experiment: functional, cell-based. A digest of the protocol: as §4
The test system of experiment [16] is THP-1. In words: Effect on HDAC10 mRNA expression in human THP1 cells at 1 mM after 24 hrs by RT-PCR method. Type of experiment: functional, cell-based. The gist of the method:
as §4

The subject of experiment [17] is THP-1. The experiment in a line: Effect on HDAC6 mRNA expression in human THP1 cells at 1 mM after 24 hrs by RT-PCR method. The class given is functional, cell-based. A digest of the protocol: as §4
For experiment [18], the target named is Histone deacetylase 1 (Homo sapiens) (UniProt Q13547). In words: Upregulation of HDAC1 inhibition-mediated histone H3 acetylation-induced extracellular SOD expression in human THP1 cells at 1 mM after 12 hrs by chromatin immunoprecipitation method. The class given is cell-based. A digest of the protocol:
(§5)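 THP-1 cells (5 × 10^6) treated 12 h, at 1 mM or 100 μM per line. Cross-linked with formaldehyde 5 min at room temperature and chromatin sonicated to 150–800 bp. Immunoprecipitated overnight on protein G beads and washed in RIPA I/II and TE. Eluted with RNase A and proteinase K. EC-SOD promoter binding expressed as % of input.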

Experiment [19] shares this target. The experiment in a line: Upregulation of HDAC1 inhibition-mediated histone H4 acetylation-induced extracellular SOD expression in human THP1 cells at 1 mM after 12 hrs by chromatin immunoprecipitation method. Type of experiment: cell-based. A digest of the protocol: as §5
Experiment [20] concerns THP-1. The experiment in a line: Effect on HDAC7 mRNA expression in human THP1 cells at 1 mM after 24 hrs by RT-PCR method. Type of experiment: functional, cell-based. The gist of the method: as §4
The species named for experiment [21] is Homo sapiens. The experiment in a line: Upregulation of HDAC1 inhibition/ERK signalling activation-mediated extracellular SOD mRNA expression in human THP1 cells at 1 uM after 24 hrs by RT-PCR method. Type of experiment: cell-based. A digest of the protocol:
as §2

For experiment [22], the species on record is Homo sapiens. In words: Upregulation of HDAC1 inhibition/ERK signalling activation-mediated extracellular SOD protein expression in human THP1 cells at 1 uM after 24 hrs by ELISA. The class given is cell-based. A digest of the protocol:
as §3

The inhibition is the percentage by which the read-out fell short of the control. For the molecule `O=C(O)/C=C\CCCCCCCO`, the fold change (FC) in [1] was determined as 2.47; in [5], 1.29. Also, the inhibition in experiment [2] was found to be 50%. For the same molecule, the outcome in experiment [3], in [6] and in experiment [8] was Active. Further, the inhibition entry in experiment [4] was “Active”. Also, the outcome in [7] was inactive.

As to `O=C(O)CCCCCCCCCO`, the results for the fold change (FC) in experiment [1] and in experiment [5] were 2.45 and 1.33, respectively. The inhibition in experiment [2] was found to be 50%; in experiment [4], 20%. Also, the outcome in experiment [3], in [8] and in [19] was Active. Further, the outcome in experiment [9], in [10], in [11], in [12], in [13] and in [14] was inactive. Also, the result in experiment [6], in experiment [7], in [15], in [16], in experiment [17] and in experiment [18] was inactive. Moreover, the result in experiment [20] was inactive.

Regarding `CC(/C=C/C(=O)NO)=C\[C@@H](C)C(=O)c1ccc(N(C)C)cc1`, the outcome in experiment [21] and in experiment [22] was Active.

`O=C(O)CCCCCCCCC(=O)O`: the fold change (FC) in experiment [1] is 2.24; in experiment [5], 1.24. For the same molecule, the inhibition in experiment [2] was found to be 50%; in experiment [4], 20%. Besides, the result in experiment [3], in experiment [6], in experiment [8] and in experiment [19] was Active. The outcome in experiment [9], in [10], in experiment [11], in experiment [12], in experiment [13] and in [14] was inactive. For the same molecule, the outcome in experiment [7], in [15], in experiment [16], in [17], in [18] and in experiment [20] was inactive.
